Measurements from ChEMBL document CHEMBL3232956, “Solid-supported synthesis, molecular modeling, and biological activity of long-chain arylpiperazine derivatives with cyclic amino acid amide fragments as 5-HT(7) and 5-HT(1A) receptor ligands” (Eur J Med Chem, 2014).

Legend:
Format in all cases: cell-based
[1] = target: 5-hydroxytryptamine receptor 7 (Homo sapiens, UniProt P34969); assay: Displacement of [3H]-5-CT from human 5-HT7 receptor expressed in HEK293 cells after 1 hr by beta-counting
HEK293 [2] = assay: Selectivity ratio of Ki for human 5-HT7 receptor expressed in HEK293 cells to Ki for human 5-HT1A receptor expressed in HEK293 cells
Outline: (§1)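 Ratios computed from Ki values from radioligand displacement in HEK293 membranes stably expressing human receptors: [3H]-8-OH-DPAT for 5-HT1A (1 h, room temperature) and [3H]-5-CT for 5-HT7b (1 h, 37 °C), filtration read-out. Each compound in triplicate at 7-8 concentrations (10^-11–10^-4 M); Ki by Cheng-Prusoff.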

[3] = target: T1, 5-hydroxytryptamine receptor 1A (Homo sapiens, UniProt P08908); assay: Displacement of [3H]-8-OH-DPAT from human 5-HT1A receptor expressed in HEK293 cells after 1 hr by beta-counting
T1 sequence (P08908 whole entry): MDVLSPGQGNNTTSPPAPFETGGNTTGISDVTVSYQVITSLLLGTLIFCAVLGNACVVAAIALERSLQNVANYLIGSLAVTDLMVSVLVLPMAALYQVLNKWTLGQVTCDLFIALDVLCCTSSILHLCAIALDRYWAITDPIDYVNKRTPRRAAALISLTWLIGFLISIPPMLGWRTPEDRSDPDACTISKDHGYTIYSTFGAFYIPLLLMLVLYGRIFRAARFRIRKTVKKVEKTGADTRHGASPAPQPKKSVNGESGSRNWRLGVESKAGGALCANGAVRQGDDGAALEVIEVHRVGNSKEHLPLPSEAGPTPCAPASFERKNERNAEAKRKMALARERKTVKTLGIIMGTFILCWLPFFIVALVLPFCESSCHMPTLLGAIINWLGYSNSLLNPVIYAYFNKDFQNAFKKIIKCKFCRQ
Outline: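 Human 5-HT1A receptor stably expressed in HEK293 cells; pellet homogenized in 20 vol buffer (50 mM Tris-HCl, 0.1 mM EDTA, 4 mM MgCl2, 0.1% ascorbate, pargyline), spun twice 35,000 g 20 min 4 °C, 15 min 37 °C between spins. Displacement of [3H]-8-OH-DPAT (187 Ci/mmol), 1 h room temperature; filtration, filter-bound radioactivity. Triplicate at 7-8 concentrations (10^-11–10^-4 M); Ki via Cheng-Prusoff.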

HEK293 [4] = assay: Selectivity ratio of Ki for human 5-HT1A receptor expressed in HEK293 cells to Ki for human 5-HT7 receptor expressed in HEK293 cells; outline: as §1

Chain of 5-hydroxytryptamine receptor 7 (P34969 whole entry): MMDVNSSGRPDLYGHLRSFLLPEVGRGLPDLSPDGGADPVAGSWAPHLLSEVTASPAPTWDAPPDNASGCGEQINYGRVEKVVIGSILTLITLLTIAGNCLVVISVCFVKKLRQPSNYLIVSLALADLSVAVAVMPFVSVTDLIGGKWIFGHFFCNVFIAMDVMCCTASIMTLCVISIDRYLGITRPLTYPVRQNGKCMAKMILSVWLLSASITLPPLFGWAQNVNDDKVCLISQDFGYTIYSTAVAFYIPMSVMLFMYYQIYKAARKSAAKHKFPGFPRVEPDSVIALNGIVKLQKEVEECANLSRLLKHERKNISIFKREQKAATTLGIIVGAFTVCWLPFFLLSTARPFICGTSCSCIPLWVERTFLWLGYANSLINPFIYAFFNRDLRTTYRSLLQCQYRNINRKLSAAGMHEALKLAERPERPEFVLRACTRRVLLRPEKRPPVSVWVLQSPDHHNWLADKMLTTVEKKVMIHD

Row | Ki [1] [nM] | Ki [3] [nM] | Compound | Ratio Ki (HEK293 [2]) | Ratio Ki (HEK293 [4])
1 | 1870 | 52 | NC(=O)[C@@H]1CCCN1C(=O)CCCCN1CCN(c2ccccc2O)CC1 | 36 | < 1
2 | 50 | 214 | NC(=O)[C@@H]1CCCN1C(=O)CCCCCN1CCN(c2noc3ccccc23)CC1 | < 1 | 4
3 | 101 | 122 | NC(=O)[C@@H]1CCCN1C(=O)CCCCCCN1CCN(c2noc3ccccc23)CC1 | < 1 | 1
4 | 1310 | 232 | NC(=O)[C@@H]1CCCN1C(=O)CCCCCN1CCN(c2ccccc2Cl)CC1 | 6 | < 1
5 | 163 | 47 | CSc1ccccc1N1CCN(CCCCC(=O)N2CCC[C@H]2C(N)=O)CC1 | 3 | < 1
6 | 1200 | 44 | COc1ccccc1N1CCN(CCCCCC(=O)N2CCC[C@H]2C(N)=O)CC1 | 27 | < 1
7 | 634 | 214 | COc1ccccc1N1CCN(CCCCC(=O)N2CCC[C@H]2C(N)=O)CC1 | 3 | < 1
8 | 302 | 12 | COc1ccccc1N1CCN(CCCCCC(=O)N2Cc3ccccc3C[C@H]2C(N)=O)CC1 | 25 | < 1
9 | 3130 | 141 | NC(=O)[C@@H]1CCCN1C(=O)CCCCCN1CCN(c2ccccc2F)CC1 | 22 | < 1
10 | 113 | 83 | NC(=O)[C@@H]1CCCN1C(=O)CCCCN1CCN(c2cccc(Cl)c2Cl)CC1 | < 1 | < 1
11 | 551 | 107 | COc1ccccc1N1CCN(CCCCC(=O)N2Cc3ccccc3C[C@H]2C(N)=O)CC1 | 5 | < 1
12 | 153 | 14 | CSc1ccccc1N1CCN(CCCCCC(=O)N2CCC[C@H]2C(N)=O)CC1 | 11 | < 1
13 | 179 | 4 | NC(=O)[C@@H]1CCCN1C(=O)CCCCCN1CCN(c2cccc(Cl)c2Cl)CC1 | 45 | < 1
14 | 495 | 23 | CSc1ccccc1N1CCN(CCCCCCC(=O)N2CCC[C@H]2C(N)=O)CC1 | 21 | < 1
15 | 4150 | 6310 | COc1ccccc1N1CCN(Cc2ccc(C(=O)N3CCC[C@H]3C(N)=O)cc2)CC1 | < 1 | 2
16 | 108 | 2910 | NC(=O)[C@@H]1CCCN1C(=O)CCCCN1CCN(c2noc3ccccc23)CC1 | < 1 | 27
17 | 478 | 38 | NC(=O)[C@@H]1CCCN1C(=O)CCCCCN1CCN(c2cccc(Cl)c2)CC1 | 13 | < 1

More lines, now with the values behind:

Row | Compound | Ki [1] [nM] | Ki [3] [nM] | Ratio Ki (HEK293 [2]) | Ratio Ki (HEK293 [4])
18 | NC(=O)[C@@H]1Cc2ccccc2CN1C(=O)c1ccc(CN2CCN(c3cccc(Cl)c3Cl)CC2)cc1 | 1200 | 212 | 6 | < 1
19 | NC(=O)[C@@H]1Cc2ccccc2CN1C(=O)CCCCCCN1CCN(c2noc3ccccc23)CC1 | 28 | 89 | < 1 | 3
20 | CSc1ccccc1N1CCN(Cc2ccc(C(=O)N3CCC[C@H]3C(N)=O)cc2)CC1 | 567 | 313 | 2 | < 1
21 | NC(=O)[C@@H]1Cc2ccccc2CN1C(=O)CCCCCN1CCN(c2cccc(Cl)c2)CC1 | 725 | 499 | 1 | < 1
22 | COc1ccccc1N1CCN(Cc2ccc(C(=O)N3Cc4ccccc4C[C@H]3C(N)=O)cc2)CC1 | 579 | 77 | 7 | < 1
23 | NC(=O)[C@@H]1Cc2ccccc2CN1C(=O)CCCCCN1CCN(c2noc3ccccc23)CC1 | 22 | 230 | < 1 | 10
24 | CSc1ccccc1N1CCN(CCCCC(=O)N2Cc3ccccc3C[C@H]2C(N)=O)CC1 | 51 | 18 | 3 | < 1
25 | NC(=O)[C@@H]1Cc2ccccc2CN1C(=O)CCCCN1CCN(c2ccc(Cl)cc2)CC1 | 223 | 211 | 1 | < 1
26 | CSc1ccccc1N1CCN(CCCCCC(=O)N2Cc3ccccc3C[C@H]2C(N)=O)CC1 | 78 | < 1 | > 78 | < 1
27 | NC(=O)[C@@H]1CCCN1C(=O)CCCCCN1CCN(c2ccc(F)cc2)CC1 | 1190 | 573 | 2 | < 1
28 | NC(=O)[C@@H]1Cc2ccccc2CN1C(=O)CCCCCN1CCN(c2ccccc2Cl)CC1 | 393 | 236 | 2 | < 1
29 | NC(=O)[C@@H]1Cc2ccccc2CN1C(=O)CCCCN1CCN(c2ccc(F)cc2)CC1 | 295 | 1910 | < 1 | 6
30 | NC(=O)[C@@H]1Cc2ccccc2CN1C(=O)CCCCCN1CCN(c2ccccc2O)CC1 | 476 | 72 | 7 | < 1
31 | CSc1ccccc1N1CCN(Cc2ccc(C(=O)N3Cc4ccccc4C[C@H]3C(N)=O)cc2)CC1 | 148 | 122 | 1 | < 1
32 | CSc1ccccc1N1CCN(CCCCCC(=O)NC2CCCc3ccccc32)CC1 (stereo unspecified) | 0.22 | – | – | –
33 | NC(=O)[C@@H]1Cc2ccccc2CN1C(=O)CCCCCN1CCN(c2ccc(F)cc2)CC1 | 107 | 643 | < 1 | 6
34 | CSc1ccccc1N1CCN(CCCCCCC(=O)N2Cc3ccccc3C[C@H]2C(N)=O)CC1 | 111 | 2 | 55 | < 1
35 | NC(=O)[C@@H]1Cc2ccccc2CN1C(=O)CCCCCN1CCN(c2cccc(Cl)c2Cl)CC1 | 95 | 16 | 6 | < 1
36 | NC(=O)[C@@H]1Cc2ccccc2CN1C(=O)CCCCN1CCN(c2noc3ccccc23)CC1 | 18 | 377 | < 1 | 21
